Screens from PubChem BioAssay.
Pf Dd2 inh: blocks growth of Plasmodium falciparum Dd2 parasites | P. falciparum Dd2 growth, SYBR Green, 72 h; active compounds read low | activity change, % at 10 µM | 94,000 tested, 2.3% active | AID 1159554; in the data active = activity change below about -80%; inconclusive = no clear call, values can overlap the other calls
IDH1 R132H inh: blocks human IDH1 R132H reductase activity. inhibition, % at 10 µM. 70,000 tested, 0.18% active. O75874. diaphorase/resazurin fluorescence, 60 min; in the data active = inhibition above about 34%; inconclusive = no clear call, values can overlap the other calls; inactive = below about 11%;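 note: 0% = DMSO and 100% = no enzyme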
GASC1 inh: inhibitors of human demethylase GASC-1 KDM4C. Q9H3R0. GST-KDM4C 2-372, H3K9me3 peptide, LANCE TR-FRET. inhibition, % at 12.5 µM. 96,000 tested, 0.15% active. AID 720574;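 active = mean replicate inhibition above about 25%, with at least 55% of replicates also reaching it, limit read from the data, passing the limit was not always enough; inconclusive = only one of those two conditions met; inactive = neither condition met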
Target sequence (Q9H3R0 2-372 limits assumed): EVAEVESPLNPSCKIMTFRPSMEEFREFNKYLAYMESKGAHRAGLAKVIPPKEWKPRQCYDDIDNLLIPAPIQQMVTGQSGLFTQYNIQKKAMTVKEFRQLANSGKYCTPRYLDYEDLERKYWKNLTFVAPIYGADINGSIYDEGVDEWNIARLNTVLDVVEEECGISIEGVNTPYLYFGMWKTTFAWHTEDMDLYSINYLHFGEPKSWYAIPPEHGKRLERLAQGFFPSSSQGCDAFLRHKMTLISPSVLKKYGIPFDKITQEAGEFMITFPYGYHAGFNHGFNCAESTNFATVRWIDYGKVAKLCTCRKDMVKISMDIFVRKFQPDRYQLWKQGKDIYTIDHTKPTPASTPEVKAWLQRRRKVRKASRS
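Assay system: GST-GASC-1 enzyme fragment 2-372 | Amount: 10 nM enzyme | Medium: HEPES buffer, pH 7.5, plus ascorbate | Reagent: H3K9me3 peptide substrate, Fe(II), 2-oxoglutarate | Doses: Single-point compound screen | Incubation: 30 min demethylation and 1 h detection at room temperature | Measured by: LANCE TR-FRET, excitation 340 nm, emissions 618 and 671 nm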
T cruzi growth-1: inhibitors of T. cruzi proliferation | T. cruzi beta-gal in NIH3T3, GalScreen luminescence, 90 h | inhibition, % at 8.34 µM | 77,000 tested, 5.9% active | AID 624255;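 active = mean inhibition above about 93%, with at least 55% of replicates each passing it, limit read from the data, passing the limit was not always enough; inconclusive = only one of those two conditions holds; inactive = neither condition holds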
T cruzi growth-2: Trypanosoma cruzi proliferation inhibition. shares compounds with T cruzi growth-1. T. cruzi beta-gal in NIH3T3, GalScreen luminescence, 90 h. inhibition, % at 8.35 µM. 5,600 tested, 72% active. AID 651739;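 active = mean replicate inhibition above about 95% and at least 55% of replicates individually reaching it, limit read from the data; inconclusive = only one of the two criteria is met; inactive = neither criterion is met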
T cruzi growth-3: Trypanosoma cruzi proliferation inhibition; 5,600 tested, 21% active; T. cruzi beta-gal in NIH3T3, GalScreen luminescence, 90 h; inhibition, % at 2.09 µM; shares compounds with T cruzi growth-1;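 active = mean inhibition above about 95%, with at least 55% of replicates also reaching it, limit read from the data; inconclusive = meets just one of the two conditions; inactive = meets neither condition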;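 note: plate controls were neutral control median for no effect and positive control median for full effect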
NIH3T3 tox: kills mouse NIH/3T3 fibroblasts; 5,600 tested, 14% active; NIH/3T3 viability, CellTiter-Glo ATP luminescence, 90 h; cytotoxicity (signal decrease), % at 8.35 µM; shares compounds with T cruzi growth-1;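 active = mean signal decrease across replicates above about 35% based on untreated-well scatter, with enough replicates individually passing, limit read from the data; inconclusive = no rule stated though some were filed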;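 note: 0% = median of neutral control wells and 100% = median of positive control wells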
3T3 cytotox 2: NIH/3T3 (mouse) viability loss. inhibition, % at 24.9 µM. NIH/3T3 viability, CellTiter-Glo ATP luminescence, 90 h. shares compounds with T cruzi growth-1. 5,600 tested, 56% active;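 active = mean loss of cell viability signal at or above a set limit, and enough replicates individually reaching it; inconclusive = meets only the mean limit or only the replicate share; inactive = meets neither condition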;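 note: 0% = median of neutral control wells and 100% = median of positive control wells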
An asterisk follows results filed as active; ? = inconclusive; . = no result given; ! = repeats disagree. An excerpt weighted towards active compounds, which were near 5.9% of everything screened.

SMILES	Pf Dd2 inh	IDH1 R132H inh	GASC1 inh	T cruzi growth-1	T cruzi growth-2	T cruzi growth-3	NIH3T3 tox	3T3 cytotox 2
O=C(CSc1nnc(-c2cccc([N+](=O)[O-])c2)n1-c1ccccc1)NC1CCCCC1	.	0	.	.	.	.	.	.
C[C@@H]1CN([C@H](C)CO)C(=O)c2cc(NS(C)(=O)=O)ccc2O[C@@H](C)CCCCO[C@H]1CN(C)Cc1ccc(C(F)(F)F)cc1	-34	.	1	116*	107*	108*	1	98*
CCC(=O)N1CCCCN2[C@@H](CO)[C@@H](c3ccc(C#Cc4ccccc4)cc3)[C@@H]2C1	-8	.	-1	106*	104*	82	24	104*
CCCC#Cc1cnc2c(c1)C(=O)N([C@H](C)CO)C[C@@H](C)[C@@H](CN(C)S(=O)(=O)c1cccc(OC)c1)O2	-16	0	0	104*	99*	62	37*	65*
Cc1ccc(S(=O)(=O)N(C)CC(=O)Nc2cccc(C#N)c2)cc1	.	0	.	.	.	.	.	.
CCc1cnc(N2[C@H](CO)[C@@H](c3ccc(C#Cc4ccccc4F)cc3)[C@@H]2C#N)s1	-40	.	-1	103*	96*	111*	-16	85*
C[C@H]1CN([C@@H](C)CO)S(=O)(=O)c2ccc(C3=CCCC3)cc2O[C@@H]1CN(C)C(=O)Nc1ccc2c(c1)OCO2	-53	0	6	109*	96*	53	9	28*
Cn1c(SCC(=O)Nc2cc(=O)n(C)c(=O)n2C)nc2sc3c(c2c1=O)CCC3	.	0	.	.	.	.	.	.
O=C(c1cccc(F)c1)N1CC(=O)N2[C@H](CO)[C@H](c3ccc(-c4cccnc4)cc3)[C@@H]2C1	10	.	-1	.	.	.	.	.
Cc1sc2nc(SCC(=O)NCC3CCCO3)n(-c3ccc(F)cc3)c(=O)c2c1C (stereo not given)	.	0	.	.	.	.	.	.
CC(C)CC#Cc1cnc2c(c1)C(=O)N([C@H](C)CO)C[C@H](C)[C@@H](CN(C)Cc1ccc(F)cc1)O2	-30	-2	-1	48	.	.	.	.
C[C@@H]1CCCCO[C@@H](CN(C)Cc2ccccc2)[C@H](C)CN([C@H](C)CO)C(=O)c2cc(NC(=O)c3ccccc3)ccc2O1	-64	.	0	?	114*	64	-7	55*
CCn1ccc(CNC(=O)Nc2ccc(Cl)cc2Cl)n1	.	0	.	.	.	.	.	.
COC(=O)c1cccc(NC(=O)CSc2nc(-c3ccc(C)cc3)cc(C(F)(F)F)n2)c1	.	0	.	.	.	.	.	.
Cc1ccc(S(=O)(=O)N(C)C[C@H]2OCCCC[C@H](C)Oc3ccc(NS(=O)(=O)c4cccs4)cc3C(=O)N([C@H](C)CO)C[C@H]2C)cc1	-75	.	-2	109*	103*	16	-37	-15
COc1cc(OC)c(C(O)C(C)O)cc1OC (stereo not given)	.	0	.	.	.	.	.	.
Cc1ccc(S(=O)(=O)Nc2ccc3c(c2)C(=O)N([C@@H](C)CO)C[C@@H](C)[C@@H](CN(C)S(=O)(=O)c2ccccc2)OCCCC[C@H](C)O3)cc1	-75	1	.	97*	102*	42	-20	17
CC=Cc1ccc2n(c1=O)C[C@@H]1[C@@H](CO)[C@H](C(=O)N3CCOCC3)N(Cc3ccccc3)[C@H]21 (mixture of isomers)	-4	.	1	101*	100*	6	9	13
COc1cccc(CN2CCCCN3[C@H](CO)[C@@H](c4ccc(C#Cc5cccnc5)cc4)[C@@H]3C2)c1	-77	.	0	116*	104*	62	18	104*
Cc1cccc(-c2ccc([C@H]3[C@H](CO)N4CCCCN(CCC(F)(F)F)C[C@@H]34)cc2)c1	-71	.	-2	108*	?	90	26	104*
COc1ccc(-c2nnc(SCC(N)=O)n2C)cc1OC	.	0	.	.	.	.	.	.
C[C@H]1CN([C@@H](C)CO)S(=O)(=O)c2ccc(C3=CCCCC3)cc2O[C@@H]1CN(C)S(=O)(=O)c1ccc(F)cc1	-60	2	1	117*	92	108*	?	55*
CNC[C@H]1Oc2ncc(C#CCC(C)C)cc2C(=O)N([C@H](C)CO)C[C@H]1C	-57	0	-1	105*	106*	89	5	22
C[C@@H]1CCCCO[C@@H](CN(C)C(=O)C2CCCCC2)[C@@H](C)CN([C@@H](C)CO)C(=O)c2cc(NS(=O)(=O)c3cccs3)ccc2O1	-42	3	-2	110*	46	10	-2	10
Cn1c(SCC(=O)Nc2ccc(Cl)cc2)nnc1-c1ccc(Br)cc1	.	0	.	.	.	.	.	.
SMILES	Pf Dd2 inh	IDH1 R132H inh	GASC1 inh	T cruzi growth-1	T cruzi growth-2	T cruzi growth-3	NIH3T3 tox	3T3 cytotox 2
Cc1ccc(S(=O)(=O)N(C)C[C@H]2Oc3ncc(C#CCC(C)C)cc3C(=O)N([C@@H](C)CO)C[C@@H]2C)cc1	-47	0	-1	124*	110*	74	-5	93*
COc1ccc(CN(C)C[C@@H]2OCCCC[C@@H](C)Oc3ccc(NC(=O)c4ccccc4)cc3C(=O)N([C@H](C)CO)C[C@H]2C)cc1	-56	.	-2	107*	91	80	4	81*
CCCC1=C(C(=O)OCC)C(c2cccnc2)n2ncnc2N1 (stereo not given)	.	0	.	.	.	.	.	.
Cc1nn(C(N)=S)c2c1CC(COCCC(C)C)O2 (stereo not given)	.	14	.	.	.	.	.	.
C[C@@H]1CN([C@H](C)CO)C(=O)c2cc(NC(=O)Cc3ccccc3)ccc2O[C@H]1CN(C)Cc1ccc(-c2ccccc2)cc1	-6	3	2	91	.	.	.	.
O=C(CNS(=O)(=O)c1ccccc1)Nc1ccc2c(c1)OCCO2	.	0	.	.	.	.	.	.
C[C@@H]1CN([C@H](C)CO)C(=O)c2cc(/C=C/c3ccccc3)cnc2O[C@@H]1CN(C)C(=O)Nc1ccccc1F	-34	-5	-1	85	.	.	.	.
OC[C@@H]1[C@H](c2ccc(C#Cc3ccccc3F)cc2)[C@@H]2CN(Cc3cncnc3)CCCCN12	-23	.	-1	107*	107*	87	47*	104*
COc1ccc(Cl)cc1CN1CCC(CNC(=O)Nc2cccc(Cl)c2)CC1	.	0	.	.	.	.	.	.
CC12CCCCC1C1(C=CC(=O)C=C1)C(c1ccccc1)=N2 (stereo not given)	.	0	.	.	.	.	.	.
Cc1ccccc1S(=O)(=O)N1CC[C@@H]2[C@@H](CO)Nc3ccc(-c4ccc(C#N)cc4)cc3[C@@H]21	4	.	-5	?	97*	71	66*	92*
COc1ccc(S(=O)(=O)N2C[C@H](O)COC[C@H]3O[C@@H](CC(=O)NCc4ccc(Cl)c(Cl)c4)CC[C@@H]32)cc1	4	.	-1	98*	100*	41	18	42*
